Screens from PubChem.
STEP block: blocks human striatal-enriched tyrosine phosphatase | recombinant STEP, OMFP fluorogenic substrate, fluorescence | inhibition, % at 20 µM | 0.25% of 360,000 active | AID 588621;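 active means inhibition at 20 µM, scaled per plate between control wells, above about 37%, limit read from the data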;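 further: 0% = DMSO with enzyme and substrate and 100% = substrate only without enzyme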
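medium = Bis-Tris buffer pH 6.0, 2.5 mM DTT, 0.005% Tween 20 | test system = STEP (striatal-enriched tyrosine phosphatase) enzyme, cell-free | measure = normalized % inhibition | compound dosing = 20 µM, 1% DMSO | also added = 25 µM OMFP | schedule = reaction 20 min, ambient temperature | measured by = fluorescence read at 480 nm ex / 540 nm em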
LMPTP block: LMPTP (human) inhibition | recombinant LMPTP-A, OMFP fluorogenic substrate, fluorescence intensity | AID 651560 | inhibition, % at 20 µM | 0.22% of 360,000 active;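 active means compounds that cut the enzyme signal by at least half of the control window in the single-dose screen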;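 further: plate controls were DMSO wells with enzyme plus substrate for no effect and substrate without enzyme for full effect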
Target sequence (P24666 whole entry, looked up): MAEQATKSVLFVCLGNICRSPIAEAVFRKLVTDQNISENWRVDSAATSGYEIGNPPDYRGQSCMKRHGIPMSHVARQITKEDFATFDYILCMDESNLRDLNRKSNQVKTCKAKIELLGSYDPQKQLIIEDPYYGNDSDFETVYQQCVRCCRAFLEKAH
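Test system: LMPTP-A phosphatase enzyme; input: 0.625 nM LMPTP-A final; reagent: OMFP substrate, 400 µM final; compound dosing: 20 µM single dose, 3% DMSO; incubation: 50 min dark incubation at room temperature; measured by: endpoint fluorescence intensity from OMFP dephosphorylation; measure: % inhibition relative to no-enzyme and uninhibited control wells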
SUMO1-SIM PPI: alters human SUMO1 binding to SIM partners; P63165; SUMO1 binding to a labelled peptide, TR-FRET, 1 h; inhibition, % at 20 µM; 0.33% of 360,000 active; AID 602429; in the data active means inhibition above about 37%
Target sequence (P63165 whole entry, looked up): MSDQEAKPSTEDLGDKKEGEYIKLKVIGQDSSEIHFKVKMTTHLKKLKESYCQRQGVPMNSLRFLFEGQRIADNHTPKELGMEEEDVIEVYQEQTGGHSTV
DNMT1 inh: inhibitors of human DNMT1. P26358. DNMT1 molecular beacon, Hinp1I cleavage, fluorescence. inhibition (reported as % activation of signal), % at 10 µM. 0.83% of 360,000 active. AID 588458; in the data active means inhibition above about 50%
Scp-1 inhibitor: Scp-1 (human) phosphatase inhibition; Q9GZU7; Recombinant Scp1, phosphopeptide, malachite green phosphate absorbance; inhibition, % at 20 µM; 0.88% of 340,000 active;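 active means inhibition above about 50% at 20 µM, limit read from the data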;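 further: plate controls were DMSO wells with enzyme for no effect and wells lacking enzyme for full effect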
Target sequence (Q9GZU7 76-261 limits assumed): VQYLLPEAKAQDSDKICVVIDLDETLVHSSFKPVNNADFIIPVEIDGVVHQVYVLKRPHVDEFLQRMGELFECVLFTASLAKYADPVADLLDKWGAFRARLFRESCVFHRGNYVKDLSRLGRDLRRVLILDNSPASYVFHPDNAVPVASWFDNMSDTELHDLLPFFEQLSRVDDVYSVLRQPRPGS
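Test system: SCP-1 phosphatase catalytic domain, residues 76-261 | Compound dosing: One concentration, 20 µM, with 1.0% DMSO | Schedule: 45 min room-temperature reaction, 5 min colour, 30 min stabiliser | Detection: Absorbance at 630 nm | Read-out basis: % inhibition of SCP-1 phosphate liberation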
Scp-1 conf: Scp-1 (human) inhibition, single-dose confirmed; shares compounds with Scp-1 inhibitor; recombinant SCP-1 catalytic domain, phosphate release, malachite green absorbance; inhibition, % at 20 µM; 61% of 2,500 active; AID 540281;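 further: plate controls were DMSO with enzyme for no effect and buffer wells lacking enzyme for full effect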
Scp-1 MG ctr: interferes with malachite green readout, flagging false Scp-1 hits. shares compounds with Scp-1 inhibitor. Colorimetric interference counterscreen, malachite green absorbance 630 nm. 2,500 tested, under 10 active. apparent inhibition (interference), % at 20 µM;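 further: compounds added after enzyme reaction finished so only phosphate colour detection is probed; plate controls were DMSO wells with completed Scp-1 reaction for no effect and substrate wells lacking enzyme for full effect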
Scp-1 Tm shift: validation of human Scp-1 inhibitors by thermal shift binding | Recombinant SCP1, Sypro Orange thermal shift Tm | shares compounds with Scp-1 inhibitor | 25% of 1,500 active | thermal shift relative to vanadate control, % at 40 µM;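 active means substances whose mean melting-temperature shift, as a percentage of the reference inhibitor's shift, reaches about 5.3%, limit read from the data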;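 further: 0% = Tm of DMSO wells and 100% = Tm with sodium orthovanadate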
DNMT1 inh conf: confirmation of human DNMT1 inhibitors. shares compounds with DNMT1 inh. DNMT1 molecular beacon HinP1I cleavage, fluorescence. inhibition, % at 10 µM. 8% of 2,300 active. AID 602385;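 active means average inhibition of at least 30% in the single-concentration confirmation test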
DNMT1 interf: counter-screen for DNMT1 inhibitors: spectral interference | shares compounds with DNMT1 inh | DNMT1 molecular beacon spectral interference counterscreen, fluorescence 485/520 | activation (fluorescence interference), % at 10 µM | 1% of 2,300 active | AID 602387;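 active means activation of at least 30% at 10 µM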;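 further: DNMT1 catalytic domain with a HinP1I cleavage step and a FAM/dabcyl DNA beacon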
An asterisk follows results filed as active; . = no result shown. Compounds with a hit are over-represented: about 1.7% of the library has one in this group of screens.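 How the source made its calls, unless noted: active means inhibition of at least 30% at 20 µM; inactive means the rest.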

SMILES | STEP block | LMPTP block | SUMO1-SIM PPI | DNMT1 inh | Scp-1 inhibitor | Scp-1 conf | Scp-1 MG ctr | Scp-1 Tm shift | DNMT1 inh conf | DNMT1 interf
Cc1ccc2c(CC(=O)OCc3cc(=O)n4c(n3)sc3ccccc34)coc2c1 | 3 | 13 | 4 | 105* | 66* | 68* | -17 | -1 | 5 | 6
OCc1cccc[n+]1Cc1ccccc1 | 1 | -2 | 6 | 1 | -7 | . | . | . | . | .
Cc1ccccc1NC(=O)Cn1c(O)c(N=NC(=O)c2ccccc2O)c2ccccc21 | 48* | 46 | -2 | 91* | 94* | 77* | -13 | -3 | 15 | -6
C=C(C)CCOC(=O)C(CC(=O)O)NCc1ccco1 (stereo unspecified) | 7 | 0 | 23 | 63* | 86* | 67* | -10 | -9 | 3 | 1
N#Cc1ccccc1S(=O)(=O)N1CCN(C(=O)C2COc3ccccc3O2)CC1 (stereo unspecified) | 6 | 19 | 3 | 67* | 74* | 73* | -10 | -9 | 2 | 4
Cc1c(Cl)ccc2sc(N3CCN(C(=O)C4=COCCO4)CC3)nc12 | -1 | 1 | 3 | -7 | -8 | . | . | . | . | .
O=[N+]([O-])c1ccc2[nH]ccc2c1 | . | -3 | -19 | . | . | . | . | . | . | .
Oc1cccc(Nc2ccccc2)c1 | -4 | 0 | 2 | -15 | 0 | . | . | . | . | .
COc1ccc([N+](=O)[O-])cc1NC(=O)CCS(=O)(=O)c1ccc(Br)cc1 | 8 | 0 | 2 | 79* | 95* | 62* | -18 | -4 | 1 | 2
Nc1ccc(Oc2ncccn2)c(Cl)c1 | -5 | 2 | -14 | 0 | 5 | . | . | . | . | .
CCOC(=O)c1c(-c2cc(OC)c(OC)c(OC)c2)csc1N | 0 | 0 | 2 | -1 | . | . | . | . | . | .
COCC1CCN(C(=O)c2ccc3oc(Cc4ccc(Cl)cc4)nc3c2)C1 (stereo unspecified) | 1 | 0 | -4 | -1 | 2 | . | . | . | . | .
C[C@H]1CN([C@@H](C)CO)C(=O)CCCn2cc(nn2)CO[C@@H]1CN(C)C(=O)Nc1ccc(C(F)(F)F)cc1 | -2 | -1 | 20 | 4 | . | . | . | . | . | .
NS(=O)(=O)c1ccc(NS(=O)(=O)c2ccc(C3CNC(=O)C3)cc2)cc1 (stereo unspecified) | -2 | 1 | 3 | 10 | 4 | . | . | . | . | .
CC(=O)Nc1ccc2c(COC(=O)CC3Sc4ccccc4NC3=O)cc(=O)oc2c1 (stereo unspecified) | 12 | 14 | 2 | 60* | 57* | 70* | -10 | 4 | 10 | 3
CSCc1c(C(=O)OCC(=O)NC2CCCCC2)oc2ccccc12 | 0 | 0 | -2 | 4 | -1 | . | . | . | . | .
Cc1ccccc1CN1C(=O)C(C)S/C1=N/N=C/c1ccco1 (stereo unspecified) | 2 | 2 | 28 | -3 | -11 | . | . | . | . | .
Cc1ccc(NC(=O)COc2coc(CN3CCc4ccccc43)cc2=O)cc1Cl | 4 | 19 | 6 | 59* | 59* | 55* | -25 | 2 | 1 | 3
Cc1oc(-c2ccc(F)cc2)cc1-c1nn2c(-c3ccoc3C)nnc2s1 | 5 | 19 | 41* | 106* | 75* | 41* | -21 | 1 | 7 | -2
Cc1cccc(NC(=O)c2nc[nH]c2C(=O)NCCN(CCNC(=O)c2[nH]cnc2C(=O)Nc2cccc(C)c2)CCNC(=O)c2[nH]cnc2C(=O)Nc2cccc(C)c2)c1 | -2 | 1 | -6 | -12 | 2 | . | . | . | . | .
